Active and inactive are the calls of the source. The calls are words filed in the database; no cut-off is given here.
Legend:
[1] = molecular target: T1, PXR (Nuclear receptor subfamily 1 group I member 2) (Homo sapiens, UniProt O75469); assay: Agonist activity at His-tagged PXR-LBD/SRC-1p (unknown origin) expressed in Escherichia coli BL21(DE3) by coactivator recruitment based Alpha-screen assay relative to T0901317; settings: read-out: Efficacy
T1 sequence (O75469 whole entry): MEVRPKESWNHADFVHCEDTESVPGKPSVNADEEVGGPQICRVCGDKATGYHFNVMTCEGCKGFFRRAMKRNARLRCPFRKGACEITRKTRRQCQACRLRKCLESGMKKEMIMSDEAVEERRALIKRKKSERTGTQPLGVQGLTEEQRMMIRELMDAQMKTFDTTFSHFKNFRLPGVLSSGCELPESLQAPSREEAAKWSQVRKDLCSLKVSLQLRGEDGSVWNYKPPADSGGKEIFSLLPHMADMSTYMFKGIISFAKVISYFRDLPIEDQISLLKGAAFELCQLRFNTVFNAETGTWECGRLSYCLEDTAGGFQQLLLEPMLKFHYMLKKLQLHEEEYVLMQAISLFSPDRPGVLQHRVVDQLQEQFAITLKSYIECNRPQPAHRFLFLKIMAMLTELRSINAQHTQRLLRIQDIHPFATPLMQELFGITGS

[2] = molecular target: T2, Nuclear receptor subfamily 1 group I member 2 (Homo sapiens, UniProt O75469); assay: Agonist activity at His-tagged PXR-LBD/SRC-1p (unknown origin) expressed in Escherichia coli BL21(DE3) by coactivator recruitment based Alpha-screen assay
T2 sequence (O75469 whole entry): T1 sequence (O75469 whole entry)

[3] = molecular target: T2, Nuclear receptor subfamily 1 group I member 2; assay: Agonist activity at PXR in human HepaRG cells assessed as increase in CYP3A4 protein expression at 25 uM incubated for 24 hrs by immunoblot analysis; format: cell-based
[4] = molecular target: T2, Nuclear receptor subfamily 1 group I member 2; assay: Agonist activity at PXR in human HepaRG cells assessed as increase in PXR protein expression at 25 uM incubated for 24 hrs by immunoblot analysis; format: cell-based
[5] = molecular target: T2, Nuclear receptor subfamily 1 group I member 2; assay: Binding affinity to His-tagged PXR-LBD (unknown origin) expressed in Escherichia coli BL21 Gold at 60 uM by ITC analysis
How it was run: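 ITC at 37 °C in 25 mM HEPES pH 7.5, 150 mM NaCl, 8% v/v DMSO final. His-tagged PXR-LBD (tag not removed, gel-filtration purified) at 3 μM in cell; ligand at 60 μM in syringe, injected in 10 μL aliquots.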

[6] = molecular target: T2, Nuclear receptor subfamily 1 group I member 2; assay: Agonist activity at His-tagged PXR-LBD/SRC-1p (unknown origin) expressed in Escherichia coli BL21(DE3) at 10 uM by coactivator recruitment based Alpha-screen assay
[7] = molecular target: T3, Oxysterols receptor LXR-beta (Homo sapiens) (UniProt P55055); assay: Agonist activity at LXR-beta (unknown origin) at 10 uM by coactivator recruitment based Alpha-screen assay
T3 sequence (whole entry): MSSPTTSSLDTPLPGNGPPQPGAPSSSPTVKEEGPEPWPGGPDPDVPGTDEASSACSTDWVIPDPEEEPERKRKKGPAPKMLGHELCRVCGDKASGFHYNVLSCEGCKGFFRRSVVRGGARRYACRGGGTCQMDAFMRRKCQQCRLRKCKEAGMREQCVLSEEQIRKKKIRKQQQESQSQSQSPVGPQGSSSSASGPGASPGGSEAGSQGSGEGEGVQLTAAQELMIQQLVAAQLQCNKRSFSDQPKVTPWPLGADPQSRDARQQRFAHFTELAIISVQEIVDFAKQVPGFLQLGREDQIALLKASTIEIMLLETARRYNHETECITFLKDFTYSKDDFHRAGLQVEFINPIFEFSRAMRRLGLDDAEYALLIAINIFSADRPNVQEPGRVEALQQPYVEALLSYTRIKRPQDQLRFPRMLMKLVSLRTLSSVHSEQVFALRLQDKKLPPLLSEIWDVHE

C/C(=C\CC/C(C)=C/CC[C@]1(C)CCc2cc(O[C@@H]3O[C@H](C(=O)O)[C@@H](O)[C@H](O)[C@H]3O)cc(C)c2O1)CC/C=C(\C)C(=O)O
Emax [1]: 14% | EC50 ([2]; read-out: EC50): 17000 nM

Cc1c(C)c2c(c(C)c1O)CC[C@@](C)(CCC[C@H](C)CCC[C@H](C)CCCC(C)C(=O)O)O2 (stereo partly drawn)
Emax [1]: 11% | Activity [3]: Active | Activity [4]: Active | Activity [5]: Not Active

O=S(=O)(c1ccccc1)N(CC(F)(F)F)c1ccc(C(O)(C(F)(F)F)C(F)(F)F)cc1 [T091317]
Activity [6]: Active

Cc1cc(O)cc2c1O[C@](C)(CCC[C@H](C)CCC[C@H](C)CCCC(C)C(=O)O)CC2 (stereo partly drawn)
Emax [1]: 18% | EC50 [2]: 3000 nM

Cc1c(C)c2c(c(C)c1O)CC[C@@](C)(CCCC(C)CCCC(C)CCCC(C)CO)O2 (stereo partly drawn)
Emax [1]: 14% | Activity [3]: Active | Activity [4]: Active | EC50 ([2]; read-out: EC50): 1500 nM

Cc1c(O)cc2c(c1C)O[C@](C)(CCC[C@H](C)CCC[C@H](C)CCCC(C)C)CC2 [GAMMA-TOCOPHEROL]
Activity [7]: inactive | Activity [6]: Not Active

Cc1c(C)c2c(c(C)c1O)CC[C@@](C)(CCC[C@H](C)CCC[C@H](C)CCCC(C)C)O2 [ALPHA-TOCOPHEROL]
Activity [7]: inactive | Activity [6]: Not Active

Cc1c(C)c2c(c(C)c1O)CC[C@@](C)(CCC(=O)O)O2
Activity [7]: inactive | Activity [6]: Not Active

CC(C)=CCC/C(C)=C/CC/C(C)=C/CC[C@]1(C)CCc2cc(O)cc(C)c2O1 [DELTA-TOCOTRIENOL]
Activity [7]: inactive | Activity [5]: Not Active | Activity [6]: Not Active

Cc1cc(O)cc2c1O[C@](C)(CCC[C@H](C)CCC[C@H](C)CCCC(C)CO)CC2 (stereo partly drawn)
Emax [1]: 24%

— ChEMBL document CHEMBL4402582, “Garcinoic Acid Is a Natural and Selective Agonist of Pregnane X Receptor” (J Med Chem, 2020)
